What is called IC50 is the concentration needed to halve the response being measured. A word on the CC50: it is the concentration at which the toxic effect on the cells reaches its halfway point.

One data set relates to Plasmodium yoelii. Description: Antiplasmodial activity against liver stage of Plasmodium yoelii 17X NL sporozoites infected in human HepG2 cells expressing CD81 after 48 hrs by DAPI staining-based immunofluorescence analysis. The format is functional, organism-based. Particulars: HepG2, 48 h. In a few lines: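 HepG2/CD81 cells were grown in D-MEM with 10% FBS. 25×10^3 cells/well went on collagen-coated wells; after 24 h they received compound and 5000 P. yoelii sporozoites together, then were spun 900 × g for 10 min at 4 °C. Treatment was renewed at 3 h and 24 h. At 48 h cells were methanol-fixed, stained with anti-HSP70 immunofluorescence, and parasites counted by microscopy. IC50 is 50% fewer parasites than in 0.5% DMSO controls.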

The test system of data set [1] is Plasmodium falciparum. Description: Antiplasmodial activity against chloroquine-sensitive Plasmodium falciparum 3D7 infected in human erythrocytes assessed as parasite growth inhibition after 72 hrs by SYBR Green I dye-based fluorescence assay. The data set is classed as functional, organism-based. The procedure, abridged: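 Parasites grown in A+ human erythrocytes (2.5% haematocrit) in RPMI 1640 with 25 mM HEPES, 25 mM NaHCO3 and 10% A+ serum, at 37 °C under 6% CO2/14% O2/80% N2. Rings were sorbitol-synchronized. Compounds in DMSO (<0.5% final) were incubated 72 h at 2% haematocrit and 1% parasitaemia. SYBR Green lysis read at ex 497/em 520 nm; duplicates; IC50 from three independent experiments.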

A short description of data set [2]: (§1) Cytotoxicity against human HepG2 cells assessed as cell viability after 72 hrs by MTT assay. Particulars: HepG2 cells. The format is cell-based. In a few lines:
(§2)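 Cells were kept in RPMI with 10% FBS. 5×10^3 cells/well were settled 24 h, then exposed to compound from DMSO (final <0.5%): CHO for 24 h, HepG2 for 72 h, in duplicate. Wells were checked for precipitate. MTT was added for 2 h at 37 °C, formazan dissolved in DMSO, and A570 read (630 nm reference). Viability is % of untreated cells; CC50 from non-linear regression, mean of three experiments.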
A general note: Formazan colour is commonly taken as a measure of viable cells.

Data set [3] concerns Plasmodium falciparum. In words: Antiplasmodial activity against multi-drug resistant erythrocytic stage of Plasmodium falciparum K1 isolated from synchronized culture assessed as reduction in parasitemia at 5 X IC50 measured for 32 hrs by spectrophotometric analysis relative to control. The arrangement: scale not given: the % may be the effect or the level left. The format is functional. The procedure, abridged: (§3)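 K1 cultures were synchronized to an 8-h window with 5% D-sorbitol and held in 24-well plates at 0.8% parasitemia and 4% hematocrit. They received 8-h compound pulses (DMSO <0.5%) at successive points of the cycle, then three washes and culture to the ring stage of the next cycle. Fluorescence read at 497/520 nm; % growth inhibition versus DMSO control; chloroquine as positive control.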

Data set [4] is described as follows: Selectivity index, ratio of CC50 for human HepG2 cells to IC50 for multi-drug resistant Plasmodium falciparum K1 infected in human erythrocytes.
Data set [5] in a line: Cytotoxicity against human HepG2 cells expressing CD81 assessed as cell viability after 72 hrs by MTT assay. The data set is classed as cell-based.
Data set [6] deals with Plasmodium falciparum. In words: Antiplasmodial activity against multi-drug resistant Plasmodium falciparum K1 infected in human erythrocytes assessed as parasite growth inhibition after 72 hrs by SYBR Green I dye-based fluorescence assay. The format is functional, organism-based. Particulars: read-out: IC50.
A further data set concerns Plasmodium berghei. In words: Antiplasmodial activity against chloroquine-sensitive Plasmodium berghei NK65 infected in Swiss mouse assessed as reduction in parasitemia at 2.5 mg/kg, ip bid administered for 4 days measured on day 4 by Giemsa staining relative to control. The format is functional. The arrangement: scale not given: the % may be the effect or the level left. Particulars: route intraperitoneal. The procedure, abridged: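 Male Swiss mice (20 ± 2 g) were infected on day 0 with 10^7 parasitized cells in 0.9% saline. Groups of 5 were dosed ip at 2.5 mg/kg twice a day from day 0 to day 3.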

Data set [7] relates to Plasmodium falciparum. In words: Antiplasmodial activity against multi-drug resistant erythrocytic stage of Plasmodium falciparum K1 isolated from synchronized culture assessed as reduction in parasitemia at 5 X IC50 measured for 8 hrs by spectrophotometric analysis relative to control. The data set is classed as functional. The arrangement: scale not given: the % may be the effect or the level left. In a few lines:
as §3

Data set [8] is described as follows: Selectivity index, ratio of CC50 for human HepG2 cells expressing CD81 to IC50 for liver stage of Plasmodium yoelii 17X NL sporozoites infected in human HepG2 cells expressing CD81. The data set is classed as functional.
Data set [9] is described as follows: Selectivity index, ratio of CC50 for human HepG2 cells to IC50 for chloroquine-sensitive Plasmodium falciparum 3D7 infected in human erythrocytes. The data set is classed as functional. The procedure, abridged: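 SI = HepG2 CC50 (72 h MTT) / P. falciparum IC50. […] Cultures were exposed 72 h at 37 °C to compound (DMSO final <0.5%), in duplicate. Growth was read by SYBR Green I lysis fluorescence (ex 497, em 520 nm), from three independent experiments.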

The subject of data set [10] is Plasmodium falciparum. Description: Antiplasmodial activity against multi-drug resistant Plasmodium falciparum K1 infected in human erythrocytes assessed as depolarization of mitochondrial membrane at IC50 after 20 mins by flow cytometric analysis. The format is functional, organism-based. Background: In flow cytometry, cells or beads pass a laser one at a time.
Data set [11] is described as follows: Cytotoxicity against CHO cells assessed as cell viability after 24 hrs by MTT assay. Particulars: chinese hamster. The format is cell-based, Cricetulus griseus. The procedure, abridged:
as §2

Data set [12] can be described thus: Inhibition of Plasmodium falciparum DHFR after 48 hrs. The procedure, abridged: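 Recombinant S. cerevisiae whose own DHFR is replaced by the P. falciparum DHFR domain was used. 1×10^4 cells were grown in YEPD with compound from DMSO (final <0.5%) at 30 °C for 48 h, in duplicate. Growth was read as A660. IC50 (50% growth inhibition) came from non-linear regression.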

Data set [13] has as its system Salmonella typhimurium. Description: Mutagenicity in Salmonella typhimurium TA97A at 2.5 mM after 1 hr by Ames test in presence of S9 fraction. Particulars: salmonella enterica subsp. enterica serovar typhimurium, s9, 1 h, 2500 µM. The format is toxicity, organism-based. The procedure, abridged:
(§4)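 Tester strains were grown overnight in nutrient broth. Top agar was added and the mix plated on Vogel-Bonner agar. Revertants were counted after 48 h at 37 °C in the dark. A twofold rise over spontaneous revertants counts as mutagenic.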
A general note: The Ames test detects mutagens through reverse mutation in bacteria.

In the next data set the test system is HepG2. The data set is described as §1. The data set is classed as cell-based. Particulars: hepg2, 72 h, 72 h, read-out: CC50. The procedure, abridged: as §2
Data set [14] concerns Salmonella typhimurium. Description: Mutagenicity in Salmonella typhimurium TA100 at 2.5 mM after 1 hr by Ames test in absence of S9 fraction. The data set is classed as toxicity, organism-based. Particulars: salmonella enterica subsp. enterica serovar typhimurium, 2500 µM. In a few lines:
(§5)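 Tester strains were grown overnight in nutrient broth. 0.1 mL culture was incubated 1 h at 37 °C with shaking with compound (2.5–25 mM DMSO solutions), with or without 4% S9 mix. Top agar was added and the mix plated on Vogel-Bonner agar. Revertants were counted after 48 h at 37 °C in the dark. A twofold rise over spontaneous revertants counts as mutagenic.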

Data set [15] in a line: Genotoxicity in DNA (unknown origin) incubated for 24 hrs in dark condition by methyl green displacement assay. In a few lines:
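DNA-methyl green (4 mg in 20 mL 0.05 M Tris-HCl pH 7.5 with 7.5 mmol/L MgSO4) was shaken 24 h at 37 °C. It was then added to compound from DMSO (final <0.5%). A630 was read, and read again after 24 h at room temperature in the dark. DC50 is the concentration displacing 50% of methyl green.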

For data set [16], the system named is Salmonella typhimurium. In words: Mutagenicity in Salmonella typhimurium TA97A at 2.5 mM after 1 hr by Ames test in absence of S9 fraction. The format is toxicity, organism-based. Particulars: salmonella enterica subsp. enterica serovar typhimurium, 2500 µM. In a few lines:
as §5

The subject of a further data set is Toxoplasma gondii. In words: Antitoxoplasmic activity against tachyzoite stage of Toxoplasma gondii PRU transfected with beta galactosidase infected in HFF assessed as parasite growth inhibition after 96 hrs by colorimetric microtiter assay. The data set is classed as functional. In a few lines: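 Confluent HFF monolayers (1×10^4 seeded) were infected with 2×10^3 PRU-β-Gal tachyzoites for 3 h. Compounds from DMSO (final <0.5%) were then added in triplicate for 96 h at 37 °C. CPRG was added at 500 µM final for 24 h more, then A570 read (630 nm reference). IC50 came from non-linear regression, mean of three experiments.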

The nature of data set [17]: Inhibition of hemozoin polymerization after 24 hrs by spectroscopic analysis. The data set is classed as functional. The procedure, abridged:
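Hemozoin (4 mM solution in 0.1 M NaOH) was mixed with compound at drug:heme ratios of 1:1 to 8:1, in triplicate. Acetic acid was added to pH 3, and samples were incubated 24 h at 37 °C. Soluble, DMSO-soluble and pellet fractions were separated by centrifugation. Each fraction was quantified at A405 against a hemozoin standard curve. IC50 is 50% decrease in polymerization.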

Data set [18] has as its system Salmonella typhimurium. Description: Mutagenicity in Salmonella typhimurium TA100 at 2.5 mM after 1 hr by Ames test in presence of S9 fraction. The format is toxicity, organism-based. Particulars: salmonella enterica subsp. enterica serovar typhimurium, s9, 1 h, 2500 µM. In a few lines:
as §4

A further data set relates to Leishmania donovani. Description: Antileishmanial activity against promastigote stage of Leishmania donovani assessed as parasite growth inhibition after 72 hrs by MTT assay. The format is functional, organism-based. In a few lines: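 L. donovani promastigotes were grown at 27 °C in Schneider's medium with 10% FBS. 1×10^6 log-phase cells/well were exposed to compound from DMSO (final <0.5% v/v) for 72 h at 27 °C, in duplicate. MTT was then added for 6 h, formazan dissolved in DMSO, and A570 read (630 nm reference). IC50 came from non-linear regression, mean of three independent experiments.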

Data set [19] has as its system Plasmodium falciparum. Description: Antiplasmodial activity against multi-drug resistant Plasmodium falciparum K1 infected in human erythrocytes assessed as parasite growth inhibition after 72 hrs by SYBR Green I dye-based fluorescence assay in presence of ascorbic acid. The format is functional, organism-based. Particulars: K1, 72 h. In a few lines:
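Same SYBR Green I 72 h growth assay on the K1 strain (2% haematocrit, 1% parasitaemia, 37 °C, 6% CO2/14% O2/80% N2, DMSO <0.5%), with 800 µM ascorbic acid in the medium as radical trap. Duplicates; artesunate as positive control; IC50 derived.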

Data set [20] concerns Plasmodium falciparum. Description: Antiplasmodial activity against multi-drug resistant Plasmodium falciparum K1 after 72 hrs by SYBR Green I dye-based fluorescence assay. Particulars: K1, 72 h.
Data set [21] in a line: Cytotoxicity against human HepG2 cells expressing CD81 assessed as cell viability after 72 hrs by CellTiter-glo assay. The data set is classed as cell-based.

The structures appear in SMILES notation. Active and inactive are the calls of the source. The calls are words filed in the database; no cut-off is given here.

For the molecule `Cc1ccc(-c2cc3nc(NC(C)(C)C)[nH]c(=O)c3s2)cc1.Cl`, the figures for the IC50 with Plasmodium yoelii, with Plasmodium falciparum [1] and with Plasmodium falciparum [6] were 0.035 µM, 0.035 µM and 0.045 µM, respectively. For the same molecule, the CC50 at 72 h is 24 µM in [2] and more than 143 µM in data set [5]. Further, the values for the Activity in the data set with Plasmodium falciparum [3], with Plasmodium berghei and in the data set with Plasmodium falciparum [7] were 30%, 45% and 41%, respectively. For the same molecule, the “Ratio CC50/IC50” value in data set [4] is reported as 533; in data set [8], more than 4086; in data set [9], 686.

Take `CC(C)(C)Nc1nc2cc(-c3ccc(Cl)cc3)sc2c(=O)[nH]1` [listing 1 of 2 here]: the outcome in the data set with Plasmodium falciparum [10] was inactive.

In the case of `COc1cccc2c1C(=O)c1c(O)c3c(c(O)c1C2=O)C[C@@](O)(C(=O)CO)C[C@@H]3O[C@H]1C[C@H](N)[C@H](O)[C@H](C)O1` [DOXORUBICIN], the CC50 at 24 h in [11] was found to be 0.6 µM.

For `CC(C)(C)Nc1nc2cc(-c3ccc(Cl)cc3)sc2c(=O)[nH]1` [listing 2 of 2 here], the IC50 in [12] is more than 250 µM; in the data set with Plasmodium falciparum [1] it was 0.344 µM; with Toxoplasma gondii, more than 10 µM; in data set [17], more than 25000 µM; in the data set on Leishmania donovani it was more than 10 µM; with Plasmodium falciparum [6] it was 0.8 µM. In addition, the IC50 in the data set on Plasmodium falciparum [19] came out at 0.8 µM. In addition, the Activity result with Salmonella typhimurium [13], in the data set on Salmonella typhimurium [14], in the data set on Salmonella typhimurium [16] and in the data set on Salmonella typhimurium [18] was “Non-toxic” throughout. Further, the CC50 in the data set with HepG2 stood at 15 µM. Moreover, the “Ratio CC50/IC50” value in [4] was 19; in data set [9], 44. In [15], this molecule registered a DC50 of more than 25000 µM.

Consider `CN(C)c1nc2cc(-n3cnc4cc(-c5ccc(Cl)cc5)sc4c3=O)ccc2n1CCCN1CCCC1`, for which the IC50 with Plasmodium falciparum [20] was less than 10 µM.

For `CCN(CC)CCCC(C)Nc1ccnc2cc(Cl)ccc12` (centres undefined) [CHLOROQUINE], the IC50 with Plasmodium yoelii was determined as 1.65 µM; in data set [17] it was 1460 µM. Also, the CC50 at 72 h in data set [21] is 1.6 µM. Moreover, in the data set on Plasmodium berghei, the Activity is given as 85%. The CC50 at 24 h in data set [11] was 155 µM.

Values taken from ChEMBL document CHEMBL3414541, “Discovery of new thienopyrimidinone derivatives displaying antimalarial properties toward both erythrocytic and hepatic stages of Plasmodium” (Eur J Med Chem, 2015).
